Test results published in ChEMBL document CHEMBL1142067, “Antiparasitic drug nitazoxanide inhibits the pyruvate oxidoreductases of Helicobacter pylori, selected anaerobic bacteria and parasites, and Campylobacter jejuni” (Antimicrob Agents Chemother, 2007).
Calls of active or inactive are those of the source. No cut-off for these calls is given here.

Assays:
[1] = test system: Escherichia coli; assay: Growth inhibition of Escherichia coli CC104 expressing rdxA after 16 hrs relative to Escherichia coli with pBSK; assay type: functional, organism-based
Summary of the method: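 E. coli CC104 carrying pGS950 (expresses H. pylori rdxA) or empty pBSK was grown in 2% glucose minimal (MinA) liquid medium with drug at 0, 5, 10 or 15 µg/ml. Turbidity at 660 nm was read at 16 h in triplicate cultures, normalized to the no-drug control, and expressed as percent growth inhibition (mean and standard deviation).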

[2] = test system: Giardia duodenalis; assay: Activity of PFOR in Giardia intestinalis at anaerobic condition
Summary of the method: (§1)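 Cell-free extracts, high-speed supernatant after sonication (parasites: sonication or glass homogenizer). PFOR assayed anaerobically at 25°C in 100 mM potassium phosphate pH 7.4 with 10 mM pyruvate, 0.18 mM CoA, 1 mM MgCl2 and 5 µM TPP. Acceptor was 5 mM benzyl viologen (546 nm) or NTZ (decrease at 418 nm). Enzyme added last. Triplicate means, per mg Bradford protein.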

[3] = molecular target: T1, Pyruvate-flavodoxin oxidoreductase (Clostridium perfringens (strain SM101 / Type A)) (UniProt Q0SRB6); assay: Activity of PFOR in Clostridium perfringens at anaerobic condition; summary of the method: as §1
T1 sequence (whole entry): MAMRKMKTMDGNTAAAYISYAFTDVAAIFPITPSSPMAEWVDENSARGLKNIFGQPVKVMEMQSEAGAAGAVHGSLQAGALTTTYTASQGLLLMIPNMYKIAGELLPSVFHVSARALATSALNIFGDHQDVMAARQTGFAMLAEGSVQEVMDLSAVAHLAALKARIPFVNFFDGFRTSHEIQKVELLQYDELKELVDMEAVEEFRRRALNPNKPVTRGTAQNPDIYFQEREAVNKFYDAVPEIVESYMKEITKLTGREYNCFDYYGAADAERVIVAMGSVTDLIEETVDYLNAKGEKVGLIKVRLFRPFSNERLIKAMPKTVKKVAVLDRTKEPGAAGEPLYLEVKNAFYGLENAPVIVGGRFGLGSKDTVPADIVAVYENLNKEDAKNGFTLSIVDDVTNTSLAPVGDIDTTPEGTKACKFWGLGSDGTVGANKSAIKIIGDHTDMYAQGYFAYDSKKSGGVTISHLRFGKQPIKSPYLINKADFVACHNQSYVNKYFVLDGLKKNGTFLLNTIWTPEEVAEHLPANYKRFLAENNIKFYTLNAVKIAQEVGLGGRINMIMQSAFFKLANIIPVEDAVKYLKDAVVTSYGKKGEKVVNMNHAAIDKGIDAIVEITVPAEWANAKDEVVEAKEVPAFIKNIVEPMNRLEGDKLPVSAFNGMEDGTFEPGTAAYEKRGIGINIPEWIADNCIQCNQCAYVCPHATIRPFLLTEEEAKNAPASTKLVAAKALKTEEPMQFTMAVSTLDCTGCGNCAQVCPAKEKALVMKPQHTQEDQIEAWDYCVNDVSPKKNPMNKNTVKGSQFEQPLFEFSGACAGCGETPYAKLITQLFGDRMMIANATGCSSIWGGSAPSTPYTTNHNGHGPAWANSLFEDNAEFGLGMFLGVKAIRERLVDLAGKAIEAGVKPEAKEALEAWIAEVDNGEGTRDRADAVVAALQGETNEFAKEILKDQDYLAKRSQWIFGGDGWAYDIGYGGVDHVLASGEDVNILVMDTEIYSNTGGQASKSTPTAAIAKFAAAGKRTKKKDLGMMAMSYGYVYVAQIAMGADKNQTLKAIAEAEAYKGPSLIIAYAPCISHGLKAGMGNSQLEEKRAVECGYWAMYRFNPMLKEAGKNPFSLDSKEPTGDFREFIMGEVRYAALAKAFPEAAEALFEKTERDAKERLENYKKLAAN

[4] = molecular target: T2, Pyruvate-flavodoxin oxidoreductase (Campylobacter jejuni subsp. jejuni) (UniProt Q0P8E1); assay: Activity of PFOR in Campylobacter jejuni at anaerobic condition; summary of the method: as §1
T2 sequence (whole entry): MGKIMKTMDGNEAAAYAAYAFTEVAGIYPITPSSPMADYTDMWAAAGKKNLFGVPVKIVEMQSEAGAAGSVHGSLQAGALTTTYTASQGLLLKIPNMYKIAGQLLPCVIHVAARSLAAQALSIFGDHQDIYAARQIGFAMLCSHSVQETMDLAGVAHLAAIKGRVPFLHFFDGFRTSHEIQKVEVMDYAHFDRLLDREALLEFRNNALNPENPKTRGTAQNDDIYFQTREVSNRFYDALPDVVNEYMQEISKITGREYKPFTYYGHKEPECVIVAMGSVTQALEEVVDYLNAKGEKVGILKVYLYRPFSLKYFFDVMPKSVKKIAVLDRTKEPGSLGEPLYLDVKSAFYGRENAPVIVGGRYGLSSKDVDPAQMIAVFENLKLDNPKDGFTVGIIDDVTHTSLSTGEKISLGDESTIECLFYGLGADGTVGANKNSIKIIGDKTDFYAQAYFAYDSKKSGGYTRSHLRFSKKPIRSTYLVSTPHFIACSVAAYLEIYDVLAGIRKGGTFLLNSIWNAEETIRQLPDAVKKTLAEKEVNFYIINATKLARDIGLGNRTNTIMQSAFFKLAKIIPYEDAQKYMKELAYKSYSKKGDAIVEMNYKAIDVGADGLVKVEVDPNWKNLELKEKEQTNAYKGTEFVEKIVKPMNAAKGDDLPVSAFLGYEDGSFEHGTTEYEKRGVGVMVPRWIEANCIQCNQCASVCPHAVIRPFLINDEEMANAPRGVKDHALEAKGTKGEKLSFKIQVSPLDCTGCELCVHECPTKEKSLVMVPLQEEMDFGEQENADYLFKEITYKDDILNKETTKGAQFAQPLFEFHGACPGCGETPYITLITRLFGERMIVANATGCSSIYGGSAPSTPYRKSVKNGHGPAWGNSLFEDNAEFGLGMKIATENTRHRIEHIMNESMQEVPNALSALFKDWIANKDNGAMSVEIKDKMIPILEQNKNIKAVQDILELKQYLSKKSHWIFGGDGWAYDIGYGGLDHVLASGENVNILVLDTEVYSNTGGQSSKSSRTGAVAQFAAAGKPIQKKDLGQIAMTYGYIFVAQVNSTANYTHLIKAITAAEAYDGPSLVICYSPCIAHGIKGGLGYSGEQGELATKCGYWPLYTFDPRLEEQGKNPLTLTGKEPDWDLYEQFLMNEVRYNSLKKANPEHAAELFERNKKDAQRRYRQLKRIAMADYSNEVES

[5] = test system: Clostridioides difficile; assay: Activity of PFOR in Clostridium difficile at anaerobic condition; summary of the method: as §1
[6] = test system: Trichomonas vaginalis; assay: Activity of PFOR in Trichomonas vaginalis at anaerobic condition; summary of the method: as §1
[7] = test system: Helicobacter pylori; assay: Activity of PFOR in Helicobacter pylori at anaerobic condition; summary of the method: as §1
[8] = test system: Entamoeba histolytica; assay: Activity of PFOR in Entamoeba histolytica at anaerobic condition; summary of the method: as §1
[9] = test system: Escherichia coli; assay: Growth inhibition of Escherichia coli CC104 expressing rdxA gene after 16 hrs; assay type: functional
Summary of the method: (§2)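 E. coli CC104 carrying pGS950 (H. pylori rdxA) or empty pBSK, grown in 2% glucose MinA liquid medium with drug at 0, 5, 10 or 15 µg/ml. Turbidity at 660 nm read at 16 h in triplicate and expressed as a percentage of the no-drug control.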

[10] = test system: Escherichia coli; assay: Growth inhibition of Escherichia coli pBSK after 16 hrs; assay type: functional; summary of the method: as §2
[11] = Inhibition of PFOR Helicobacter pylori
Summary of the method: (§3)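 PFOR in extracts or partly purified enzyme, standard anaerobic assay at 25°C with excess benzyl viologen (5 mM). Initial velocities of BV reduction at 546 nm measured at each NTZ level (0 to 264 µM). Plotted as 1/V against inhibitor concentration to derive Ki. Triplicate.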

[12] = Inhibition of PFOR Entamoeba histolytica; summary of the method: as §3
[13] = Inhibition of PFOR Trichomonas vaginalis; summary of the method: as §3
[14] = test system: Escherichia coli; assay: Inhibition of Escherichia coli JVQ2 PDH at 20 uM
[15] = molecular target: T3, Pyruvate-flavodoxin oxidoreductase (Campylobacter jejuni subsp. jejuni, UniProt Q0P8E1); assay: Inhibition of PFOR Campylobacter jejuni; summary of the method: as §3
T3 sequence (Q0P8E1 whole entry): T2 sequence (whole entry)

[16] = test system: Escherichia coli; assay: Growth inhibition of Escherichia coli; assay type: functional
[17] = test system: Entamoeba histolytica; assay: Inhibition of Entamoeba histolytica PFOR cloned in Escherichia coli assessed as [14C]pyruvate decarboxylation by BV assay

Row | SMILES | Activity [1] | Activity [2] [nmol/mg/min] | Activity [3] [nmol/mg/min] | Activity [4] [nmol/mg/min] | Activity [5] [nmol/mg/min] | Activity [6] [nmol/mg/min] | Activity [7] [nmol/mg/min] | Activity [8] [nmol/mg/min] | Km [2] [µM] | Inhibition [9] [%] | Inhibition [10] [%] | Ki [11] [µM] | Ki [12] [µM] | Ki [13] [µM] | inhibition [14] [%] | Ki [15] [µM] | MIC [16] [µg/mL] | Activity [17]
1 | Cc1ncc([N+](=O)[O-])n1CCO | Active | – | – | – | – | – | – | – | – | – | – | – | – | – | – | – | – | –
2 | c1ccc(C[n+]2ccc(-c3cc[n+](Cc4ccccc4)cc3)cc2)cc1 | – | 62.5 | 225 | 115 | 106 | 52.5 | 127 | 742 | – | – | – | – | – | – | – | – | – | –
3 | CC(=O)Oc1ccccc1C(=O)Nc1ncc([N+](=O)[O-])s1 [NITAZOXANIDE] | – | 41.5 | 56.5 | 20 | 18.8 | – | 8.5 | 19 | 44 | 35 | 35 | 4.5 | 10 | 2.2 | 22 | 10.5 | > 32 | Active
